Here are results for two molecules from paper PMC9099060 (Dose-Response, 2022).

What all share (assay type): biochemical
In test [1] the target is T1, DPP-IV (Homo sapiens, UniProt P27487). As to the kind of experiment: In vitro inhibitory activity against DPP-IV.
In test [2] the target is α-glucosidase (Saccharomyces cerevisiae, UniProt P07265). Description: In vitro inhibitory activity against α-glucosidase.
For test [3], the target named is T1, DPP-IV. Description: Inhibitory kinetics study. In a few lines:
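Test compound was tested separately at 0.25 and 0.5 mg/mL, each against Gly-Pro-AMC at various concentrations (0–60 μM). Inhibition pattern was assigned from Lineweaver-Burk plots. Ki was obtained from a double-reciprocal plot of initial […] against substrate. Values are mean ± SD, n = 6.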

Test [4] has as its target T2, human α-amylase (HPA) (Homo sapiens, UniProt P04746).
T2 sequence (P04746 16-511): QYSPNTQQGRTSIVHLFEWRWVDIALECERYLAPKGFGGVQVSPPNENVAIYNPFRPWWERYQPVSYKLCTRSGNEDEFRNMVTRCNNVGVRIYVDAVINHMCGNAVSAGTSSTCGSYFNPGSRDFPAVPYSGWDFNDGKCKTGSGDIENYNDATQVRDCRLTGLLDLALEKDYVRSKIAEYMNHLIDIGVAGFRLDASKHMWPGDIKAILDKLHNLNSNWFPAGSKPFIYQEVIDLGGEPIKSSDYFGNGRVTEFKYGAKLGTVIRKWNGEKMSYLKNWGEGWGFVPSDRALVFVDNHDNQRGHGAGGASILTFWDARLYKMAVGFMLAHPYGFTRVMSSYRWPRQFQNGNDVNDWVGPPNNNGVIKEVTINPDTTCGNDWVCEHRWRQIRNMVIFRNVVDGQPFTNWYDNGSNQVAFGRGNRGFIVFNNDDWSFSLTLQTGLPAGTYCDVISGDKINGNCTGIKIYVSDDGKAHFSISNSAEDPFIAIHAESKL
As to the kind of experiment: In vitro inhibitory activity against α-amylase. The settings on record: α-amylase IC50 (μM)±SD, starch substrate; mean ± SD, n = 6.

T1 sequence (P27487 whole entry): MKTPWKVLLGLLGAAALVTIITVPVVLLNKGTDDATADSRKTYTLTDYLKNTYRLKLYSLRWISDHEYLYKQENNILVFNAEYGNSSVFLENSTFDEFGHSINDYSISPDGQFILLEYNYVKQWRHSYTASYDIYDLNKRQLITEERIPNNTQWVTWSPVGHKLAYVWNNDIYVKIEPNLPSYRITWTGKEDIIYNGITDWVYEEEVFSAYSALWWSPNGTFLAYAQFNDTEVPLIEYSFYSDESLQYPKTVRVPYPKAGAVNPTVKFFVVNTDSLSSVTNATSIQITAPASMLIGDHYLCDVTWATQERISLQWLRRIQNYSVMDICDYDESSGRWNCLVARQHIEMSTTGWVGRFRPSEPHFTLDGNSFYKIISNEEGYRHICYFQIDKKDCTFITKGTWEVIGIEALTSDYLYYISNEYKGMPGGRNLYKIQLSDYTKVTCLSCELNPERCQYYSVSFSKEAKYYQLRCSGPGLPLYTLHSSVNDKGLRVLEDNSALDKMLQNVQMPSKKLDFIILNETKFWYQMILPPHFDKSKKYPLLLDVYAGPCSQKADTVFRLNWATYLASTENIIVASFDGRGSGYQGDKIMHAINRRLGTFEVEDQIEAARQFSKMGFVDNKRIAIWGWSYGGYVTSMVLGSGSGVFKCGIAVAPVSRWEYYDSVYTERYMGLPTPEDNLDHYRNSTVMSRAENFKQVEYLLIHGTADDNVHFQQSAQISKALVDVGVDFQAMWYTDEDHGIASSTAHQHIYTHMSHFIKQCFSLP
Chain of α-glucosidase (P07265 whole entry): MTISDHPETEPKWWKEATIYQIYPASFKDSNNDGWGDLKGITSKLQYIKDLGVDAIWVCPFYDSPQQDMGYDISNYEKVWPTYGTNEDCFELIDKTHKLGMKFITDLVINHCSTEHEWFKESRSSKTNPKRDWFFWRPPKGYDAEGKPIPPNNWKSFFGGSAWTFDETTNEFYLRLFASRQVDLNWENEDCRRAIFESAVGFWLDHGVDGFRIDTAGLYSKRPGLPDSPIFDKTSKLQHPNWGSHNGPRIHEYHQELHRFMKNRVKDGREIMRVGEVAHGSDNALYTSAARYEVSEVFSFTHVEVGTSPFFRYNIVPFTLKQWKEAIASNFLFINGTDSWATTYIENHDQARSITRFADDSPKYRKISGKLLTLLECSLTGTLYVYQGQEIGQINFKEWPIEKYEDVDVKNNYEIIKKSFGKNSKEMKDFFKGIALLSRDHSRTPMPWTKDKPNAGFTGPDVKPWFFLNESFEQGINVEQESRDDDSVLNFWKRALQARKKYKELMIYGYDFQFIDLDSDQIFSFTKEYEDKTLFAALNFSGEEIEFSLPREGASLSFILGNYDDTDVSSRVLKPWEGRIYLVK

As to `Oc1ccc(/C=C/c2cc(O)cc(O)c2)cc1` [Resveratrol], the IC50 in test [1] worked out at 5.638 ± 0.0016 µM; in test [2], 47.9 ± 5.21 µM. In addition, the Ki in test [3] turned out to be 15 µM.
Take `O=C1c2c(O)cc(O)cc2OC(c2ccc(O)c(O)c2)C1O` (stereo not shown) [Taxifolin]: the results for the IC50 in test [4], in test [1] and in test [2] were 31.3 ± 0.556 µM, 6.691 ± 0.004 µM and 45.9 ± 3.78 µM, respectively. The molecule also came in with a Ki in test [3] of 12.3 µM.

As usually defined, the IC50 is the concentration at which inhibition is half-maximal. A lower IC50 goes with inhibition by little substance. The Ki is the dissociation constant of the complex between target and ligand, obtained from inhibition or displacement. Low readings indicate higher affinity, high ones lower affinity.
